High-throughput results deposited in PubChem BioAssay by Broad Institute.
SIRT5 inh: inhibitors of human sirtuin-5 desuccinylase | Q9NXA8 | inhibition, % at 15 µM | 330,000 tested, 1.1% active | AID 652115 | Purified SirT5, succinyl-peptide AMC, trypsin-coupled fluorescence; in the data active = inhibition above about 15%
Target sequence (Q9NXA8 whole entry, looked up): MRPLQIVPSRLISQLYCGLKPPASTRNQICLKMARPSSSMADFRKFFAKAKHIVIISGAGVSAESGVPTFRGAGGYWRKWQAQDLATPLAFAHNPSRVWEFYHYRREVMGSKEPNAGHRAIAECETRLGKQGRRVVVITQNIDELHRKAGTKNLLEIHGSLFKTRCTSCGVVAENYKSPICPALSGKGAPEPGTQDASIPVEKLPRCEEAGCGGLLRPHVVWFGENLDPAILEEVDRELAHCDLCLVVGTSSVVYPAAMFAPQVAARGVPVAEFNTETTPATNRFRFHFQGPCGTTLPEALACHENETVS
S100A4 inh HTS: inhibitors of human S100A4 binding to myosin IIA peptide | inhibition, % at 10.7 µM | S100A4/TAMRA-MyoIIA peptide fluorescence polarization | P26447 | 360,000 tested, 0.14% active;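 active = mean inhibition of at least 70% across replicates, with every replicate also reaching that level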
Target sequence (P26447 whole entry, looked up): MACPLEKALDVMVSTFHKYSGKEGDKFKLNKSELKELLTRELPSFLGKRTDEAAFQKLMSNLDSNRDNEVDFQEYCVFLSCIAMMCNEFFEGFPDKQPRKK
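assay system = human S100A4 monomer with TAMRA-labelled myosin IIA peptide | also added = labelled myosin peptide probe, 5 nM | incubation = 5 min between mix addition and reading | control set = DMSO and TFP controls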
FGF22 binding: shifts melting point of recombinant human FGF22; activity (Tm shift, normalised), % at 9.99 µM; AID 651658; Q9HCT0; 340,000 tested, 1.5% active; recombinant FGF22 thermal shift, SYPRO orange fluorescence; percent of sucrose octasulfate shift, DMSO zero;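 active = mean Tm shift, scaled 0 neutral to 100 positive control, at about 1.3% or above, every replicate too, limit read from the data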
Target sequence (Q9HCT0 whole entry, looked up): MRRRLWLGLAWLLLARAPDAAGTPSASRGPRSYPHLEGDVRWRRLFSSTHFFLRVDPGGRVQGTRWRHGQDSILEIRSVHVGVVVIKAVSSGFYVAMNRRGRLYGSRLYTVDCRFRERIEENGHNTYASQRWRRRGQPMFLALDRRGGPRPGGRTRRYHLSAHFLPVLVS
miR122 inh: blocks miR-122 activity in Huh7 sensor cells | 340,000 tested, 0.3% active | Huh7 miR-122 Renilla luciferase sensor, 48 h; neutral wells = 0, positive control = 100 | AID 602342 | activation (reporter increase), % at 12.5 µM;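 active = mean replicate activation score at least 90 and every replicate individually at or above 90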;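 note: higher luciferase means less miR-122 activity so hits act as miR-122 inhibitors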
E-sel inducer: E-selectin induction on HUVECs. HUVEC E-selectin immunofluorescence imaging; normalized: neutral wells 0, TNF-alpha wells 100. 260,000 tested, 0.37% active. activation, % at 7.58 µM. AID 686992. P16581;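 active = mean E-selectin-positive cell signal at least 10% of the positive control, reached in at least 60% of replicates, without over 20% cell loss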
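Test system – human umbilical vein endothelial cells (HUVEC), E-selectin induction · Input – 3,000 HUVEC seeded per well · Buffer or medium – EGM-2, gelatin · Compound dosing – single-point compound dose · Detection – immunofluorescence imaging · Measure – percent E-selectin-positive cells · Controls – TNF-alpha high, DMSO low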
Numbers stand for hits; ! = not active in a repeat. Shown are actives, neighbours in structure and some others; about 2.5% of the full set was active somewhere.

What do the screens show for `CNCC(=O)Nc1ccc(Cl)c(C(F)(F)F)c1`?
SIRT5 inh: inactive; S100A4 inh HTS: inactive; FGF22 binding: 42.9; E-sel inducer: inactive

Results for O=C(COc1ccc(Cl)cc1)Nc1nnc(S(=O)(=O)N2CCCCCC2)s1 ?
SIRT5 inh: inactive; S100A4 inh HTS: inactive; FGF22 binding: inactive; miR122 inh: inactive; E-sel inducer: 115.2

How did CC(=O)N(C)C[C@@H]1Oc2cc(C3=CCCCC3)ccc2S(=O)(=O)N([C@@H](C)CO)C[C@H]1C do in these assays?
miR122 inh: inactive; E-sel inducer: inactive

What do the screens show for `COc1ccc(/C=N/NC(=O)c2cccc(NC(=O)c3ccccc3Cl)c2)cc1OC`?
SIRT5 inh: inactive; S100A4 inh HTS: inactive; FGF22 binding: 43.5

Results for CC(Sc1nc(-c2ccc(F)cc2)cs1)C(=O)N1c2ccccc2CC1C (stereo not given) ?
SIRT5 inh: 25.6; S100A4 inh HTS: inactive; FGF22 binding: inactive

How did C[C@H](CO)N1C[C@H](C)[C@H](CN(C)S(=O)(=O)c2cccc(F)c2)Oc2ncc(-c3cc4ccccc4o3)cc2C1=O do in these assays?
SIRT5 inh: 15; S100A4 inh HTS: inactive; FGF22 binding: inactive; miR122 inh: inactive; E-sel inducer: inactive

What do the screens show for `O=C(Nc1nnc(-c2ccco2)o1)c1ccc(S(=O)(=O)N2CCCC2)cc1`?
SIRT5 inh: inactive; S100A4 inh HTS: inactive; FGF22 binding: 43

What do the screens show for `O=C(NC1Cc2ccccc2C1)[C@@H]1[C@@H](CO)[C@@H]2Cn3c(ccc(-c4ccccc4)c3=O)[C@H]1N2`?
SIRT5 inh: inactive; S100A4 inh HTS: inactive; FGF22 binding: inactive; miR122 inh: inactive; E-sel inducer: inactive

What do the screens show for `C[C@@H]1CN([C@H](C)CO)C(=O)c2cccc(NC(=O)c3ccncc3)c2O[C@H]1CN(C)S(C)(=O)=O`?
SIRT5 inh: 35.7; S100A4 inh HTS: inactive; FGF22 binding: inactive; miR122 inh: inactive

How did CO[C@@H]1CC[C@@H]2CCOc3ccc(C#N)cc3C(=O)N(C)C[C@@H](c3ccccc3)CC(=O)N(C)C[C@@H]1O2 do in these assays?
E-sel inducer: inactive

How did Cc1ccc(NC2=C(Cl)C(=O)c3ccccc3C2=O)cc1 do in these assays?
SIRT5 inh: inactive; S100A4 inh HTS: inactive; FGF22 binding: inactive; miR122 inh: inactive; E-sel inducer: inactive

What do the screens show for `COc1ccccc1-c1ccc2c(c1)O[C@H](CN(C)S(=O)(=O)c1ccc(C)cc1)[C@H](C)CN([C@H](C)CO)S2(=O)=O`?
SIRT5 inh: inactive; S100A4 inh HTS: inactive; FGF22 binding: inactive; miR122 inh: inactive; E-sel inducer: inactive

How did CC(C)C(=O)Nc1cccc(COc2ccccc2CN(Cc2ccccc2)C(=O)OC(C)(C)C)c1 do in these assays?
SIRT5 inh: 18; S100A4 inh HTS: inactive; FGF22 binding: inactive; miR122 inh: inactive; E-sel inducer: inactive

What do the screens show for `CCCNC(=O)N[C@H]1CC[C@H](CC(=O)NC2CCCCC2)O[C@@H]1CO`?
SIRT5 inh: inactive; S100A4 inh HTS: inactive; FGF22 binding: inactive; E-sel inducer: inactive

Results for COc1ccc2c3c([nH]c2c1)[C@@H](CO)N(C(=O)C1CCC1)CC31CN(Cc2cccc(F)c2)C1 ?
SIRT5 inh: inactive; S100A4 inh HTS: inactive; FGF22 binding: inactive; E-sel inducer: inactive

How did CO/N=C/C(c1ccc(Cl)nc1)S(=O)(=O)c1ccccc1 (stereo not given) do in these assays?
SIRT5 inh: 21; S100A4 inh HTS: inactive; FGF22 binding: inactive; miR122 inh: inactive

What do the screens show for `C[C@@H]1CN([C@@H](C)CO)S(=O)(=O)c2ccc(-c3cccc(C#N)c3)cc2O[C@@H]1CN(C)C(=O)c1ccc(F)cc1`?
SIRT5 inh: inactive; S100A4 inh HTS: 131!; FGF22 binding: inactive; miR122 inh: inactive; E-sel inducer: inactive

What do the screens show for `COc1ccc(S(=O)(=O)N2CCCCN3[C@H](CO)[C@H](c4ccc(C#CCC(C)C)cc4)[C@@H]3C2)cc1`?
SIRT5 inh: 16; S100A4 inh HTS: inactive; FGF22 binding: inactive; miR122 inh: inactive; E-sel inducer: inactive

How did CC(C)c1ccc(NC(=O)CNS(=O)(=O)c2ccc(F)cc2)cc1 do in these assays?
SIRT5 inh: inactive; S100A4 inh HTS: inactive; FGF22 binding: 43; miR122 inh: inactive; E-sel inducer: inactive

How did CCS(=O)(=O)NCC[C@@H]1CC[C@@H](NC(=O)Nc2cc(Cl)cc(Cl)c2)[C@H](CO)O1 do in these assays?
SIRT5 inh: inactive; S100A4 inh HTS: inactive; FGF22 binding: inactive; miR122 inh: inactive; E-sel inducer: inactive

Results for Cc1ccc(NC(=O)CNCc2ccccc2)c(Br)c1 ?
SIRT5 inh: inactive; S100A4 inh HTS: inactive; FGF22 binding: inactive; E-sel inducer: inactive

How did COC(=O)[C@@H](Cc1ccccc1)NC(=O)/C=C/[C@H]1O[C@@H](n2cnc3c(NC(=O)c4ccccc4)ncnc32)[C@H](O)[C@@H]1O do in these assays?
SIRT5 inh: 31; S100A4 inh HTS: inactive; FGF22 binding: inactive; miR122 inh: inactive; E-sel inducer: inactive

What do the screens show for `CCOC(=O)C1(CCCc2ccccc2)CCN(Cc2nccn2CC)CC1`?
SIRT5 inh: inactive; S100A4 inh HTS: inactive; FGF22 binding: 43.4

What do the screens show for `CCN(c1ccccc1)S(=O)(=O)c1nnc(NC(=O)C(C)C)s1`?
SIRT5 inh: inactive; S100A4 inh HTS: inactive; FGF22 binding: inactive; miR122 inh: inactive

Results for COc1ccc(S(=O)(=O)Nc2cc3c4c(oc3c3ccccc23)CC(C)(C)CC4=O)cc1 ?
miR122 inh: inactive

What do the screens show for `CN1C(=O)c2cc(NC(=O)C3CC3)ccc2OC[C@H]2O[C@@H](CC(=O)O)CC[C@@H]21`?
SIRT5 inh: inactive; S100A4 inh HTS: inactive; E-sel inducer: inactive

What do the screens show for `Cc1ccc(N(C)S(=O)(=O)c2c[nH]c3ccc([N+](=O)[O-])cc23)cc1`?
SIRT5 inh: inactive; S100A4 inh HTS: inactive; FGF22 binding: inactive; miR122 inh: 110

What do the screens show for `CC(=O)C[C@H]1c2cc(C(F)(F)F)ccc2S(=O)(=O)N1c1ccccc1`?
SIRT5 inh: inactive; S100A4 inh HTS: inactive; FGF22 binding: inactive; miR122 inh: 99; E-sel inducer: inactive

What do the screens show for `CC1CCCC(C)N1C(=C(Cl)Cl)C(=C1SCCS1)[N+](=O)[O-]` (stereo not given)?
SIRT5 inh: inactive; S100A4 inh HTS: inactive; FGF22 binding: 43

Results for CCc1cc2c(nc1CC)CCCN2S(=O)(=O)c1c(C)noc1C ?
S100A4 inh HTS: inactive; FGF22 binding: 43.0; E-sel inducer: inactive

Results for C[C@@H]1CN([C@@H](C)CO)S(=O)(=O)c2ccc(C#Cc3ccccc3)cc2O[C@H]1CN(C)C(=O)C1CC1 ?
SIRT5 inh: 20; S100A4 inh HTS: inactive; FGF22 binding: inactive; miR122 inh: inactive; E-sel inducer: inactive

Results for O=C(N[C@@H]1CC[C@@H](CCNS(=O)(=O)c2ccc(F)cc2)O[C@H]1CO)c1ccccn1 ?
SIRT5 inh: inactive; S100A4 inh HTS: inactive; FGF22 binding: inactive; E-sel inducer: inactive

What do the screens show for `C[C@H](CO)N1C[C@H](C)[C@@H](CN(C)S(=O)(=O)c2ccc(F)cc2)Oc2c(NS(=O)(=O)c3ccc(Cl)cc3)cccc2C1=O`?
FGF22 binding: inactive; miR122 inh: inactive; E-sel inducer: inactive
